# Screening data (PubChem BioAssay)
# Only some compounds are listed: those with a hit (about 2.5% of all), similar ones and a draw of the others.
# NR2E3 ag-1 = inhibitors of NR2E3-RetCOR corepressor binding, primary screen, NR2E3 agonist project, biochemical, TR-FRET, GST-NR2E3, biotin-RetCOR. Photoreceptor-specific nuclear receptor (Homo sapiens), Q9Y5X4. 1536-well. inhibition of corepressor binding, % at 4.78 µM. hit rate 0.12% among 320,000;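 active = percent inhibition above the cutoff of mean plus 3 SD of all tested compounds, set per screening campaign, cut at about 20% in these data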;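 note: 0% = DMSO wells and 100% = biotin wells as full block of FRET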
#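 System: GST-tagged NR2E3 plus biotinylated RetCOR corepressor; Amount: 1.35 nM GST-tagged NR2E3 final; Dosing: single nominal compound dose of 4.8 µM; Schedule: 5 h incubation at 4 °C; Technique: TR-FRET with europium anti-GST and streptavidin-D2, 340 nm excitation; Controls: biotin wells as high control, 0.6% DMSO wells as low control.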
# GASC-1 inh = inhibitors of GASC-1 histone demethylase, primary screen, biochemical, fluorescence, DELFIA europium. Lysine-specific demethylase 4C (Homo sapiens), Q9H3R0. GST-JMJD2C(1-420) H3K9me3 demethylation. inhibition, % at 2.35 µM. hit rate 0.069% among 330,000. AID 2099, 2009;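 active = more than half of a compound's replicate wells show inhibition beyond 50%, single wells judged on their own value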;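 note: signal counts dimethyl H3K9 product captured on neutravidin plate; 0% = median of DMSO wells and 100% = 0.3 times that DMSO median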
# KLK7 zymogen act = proKLK7 zymogen activators, primary screen, biochemical, fluorescence intensity. Kallikrein-7 (Homo sapiens), P49862. purified proKLK7, EDANS-DABCYL substrate fluorescence; 100% is mature enzyme control, 0% vehicle. activation, % at 7 µM. hit rate 0.9% among 370,000;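 active = activation above the mean of all tested compounds plus 3 SD, computed per campaign excluding outliers beyond control limits, cut at about 13% in these data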
# NR2E3 ag-2 = NR2E3 agonists in two-hybrid cells, primary screen, cell-based, luminescence, CHO-S, Gal4-NCOR/VP16-NR2E3; luciferase; inhibition of corepressor binding, % at 3.98 µM; Photoreceptor-specific nuclear receptor (Homo sapiens), Q9Y5X4; hit rate 0.35% among 360,000;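 active = inhibition above the mean of all tested compounds plus 3 SD, cut at about 70% in these data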;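 note: 0% = DMSO with NR2E3 transfected cells and 100% = cells lacking NR2E3 construct; higher means lower luciferase signal from less NR2E3 corepressor binding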
# ADAM10 inh = human ADAM10 inhibitors, primary screen, biochemical, QFRET, HTS. Disintegrin and metalloproteinase domain-containing protein 10 (Homo sapiens), O14672. recombinant ADAM10, EDANS/DABCYL FRET peptide cleavage, 3 h. inhibition, % at 7 µM. hit rate 0.62% among 370,000. AID 720582, 2013;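 active = inhibition above a per-campaign cutoff equal to the mean of compounds falling between control-based bounds plus 3 SD, cut at about 20% in these data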;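 note: 0% = DMSO wells while the 100% control is not disclosed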
# Target sequence (O14672 214-748 limits assumed): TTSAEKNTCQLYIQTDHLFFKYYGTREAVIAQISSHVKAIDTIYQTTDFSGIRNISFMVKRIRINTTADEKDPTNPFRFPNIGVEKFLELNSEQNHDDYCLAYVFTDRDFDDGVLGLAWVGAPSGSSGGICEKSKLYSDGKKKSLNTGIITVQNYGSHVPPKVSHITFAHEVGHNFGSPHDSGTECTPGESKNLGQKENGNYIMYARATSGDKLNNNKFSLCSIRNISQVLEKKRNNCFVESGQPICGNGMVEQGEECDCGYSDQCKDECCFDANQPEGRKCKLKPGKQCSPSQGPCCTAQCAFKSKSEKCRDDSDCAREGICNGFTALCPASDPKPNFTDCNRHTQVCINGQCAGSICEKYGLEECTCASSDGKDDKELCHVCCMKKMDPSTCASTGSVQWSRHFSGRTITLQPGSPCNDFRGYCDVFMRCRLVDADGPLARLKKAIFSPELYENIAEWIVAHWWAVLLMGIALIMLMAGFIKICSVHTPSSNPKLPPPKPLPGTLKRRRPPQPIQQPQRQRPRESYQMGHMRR
# ADAM17 inh = ADAM17 inhibitors, primary screen, biochemical, QFRET | recombinant ADAM17, EDANS/DABCYL FRET peptide cleavage | inhibition, % at 6.95 µM | hit rate 0.83% among 370,000;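 active = inhibition above the mean of compounds lying between control limits plus 3 SD, set per campaign, cut at about 8.5% in these data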;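 note: 0% = DMSO-only wells as the low control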
# NR2E3 ag confirm = NR2E3 agonist confirmation in cells, cell-based, luminescence, CHO-S two-hybrid | shares compounds with NR2E3 ag-2 | CHO-S mammalian two-hybrid NR2E3-NCOR, luciferase luminescence | inhibition, % at 3.98 µM | hit rate 51% among 2,300;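 active = average inhibition above a cutoff equal to the mean inhibition of all tested compounds plus one SD, cut at about 70% in these data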;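 note: 0% = DMSO in NR2E3 cells and 100% = DMSO in cells lacking NR2E3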
# GAL4-VP16 luc = GAL4-VP16 reporter modulators, confirmation, counter-screen for NR2E3 agonist project, cell-based, luminescence, CHO-S, high throughput | shares compounds with NR2E3 ag-2 | CHO-S GAL4-VP16 luciferase reporter | inhibition, % at 3.98 µM | hit rate 29% among 2,300 | AID 624379, 2012;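 active = mean inhibition above a cutoff equal to the average over all tested compounds plus one standard deviation, cut at about 70% in these data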;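 note: luciferase from a UAS reporter driven by GAL4-VP16 transactivation; 0% = DMSO with VP16-transfected cells and 100% = DMSO with cells lacking VP16; higher means less reporter light so more repression of VP16 activity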
# Active calls of the source: *; i = inactive; · = no result shown.
SMILES,NR2E3 ag-1,GASC-1 inh,KLK7 zymogen act,NR2E3 ag-2,ADAM10 inh,ADAM17 inh,NR2E3 ag confirm,GAL4-VP16 luc
O=C(NC(=S)N1CCN(c2c(Cl)cccc2[N+](=O)[O-])CC1)c1cccs1,3.0,8.5,0.4,53.9,6.9,1.6,38.9,34.5
C=CCN1C(=O)C(CC(=O)Nc2ccccc2)SC1=Nc1ccc(S(N)(=O)=O)cc1 (stereo unspecified),2.1,-5.8,-0.7,1.9,1.8,0.7,·,·
COCCn1c(C)cc(C(=O)COC(=O)c2cccc(O)c2)c1C,-0.2,2.5,0.3,58.8,-1.4,-2.7,42.1,-7.2
CCCCOCCCNC(=O)C[C@@H]1C(=O)N(Cc2ccc(OC)cc2)C2=CCN(C(=O)OC(C)(C)C)C[C@]21C(=O)OCC,·,·,0.6,·,-1.6,-4.1,·,·
CC(Sc1nc(N)cc(=O)[nH]1)C(=O)Nc1sc2c(c1C#N)CCCC2 (stereo unspecified),1.1,1.7,0.4,50.6,0.7,-0.3,60.8,61.3
C=CCN1C(=O)[C@@H](CC(=O)NCCCC)[C@]2(C(=O)OC)CCCCC=C12,·,·,0.2,·,2.0,1.1,·,·
COc1cc(-c2[nH]ncc2CN2CCCC2c2nonc2C)cc(OC)c1OC (stereo unspecified),0.0,-0.1,0.2,-2.8,-6.8,0.1,·,·
CC(C)Sc1n[nH]c(=O)n1-c1ccccc1,-1.7,6.6,0.0,-4.0,-6.4,-2.8,·,·
CCOC(=O)c1c(NC(=O)/C=C/C(=O)O)sc(C)c1-c1ccc(C(C)(C)C)cc1,0.0,18.2,0.3,53.2,10.1,0.7,50.9,7.6
COc1ccc(/C=N/Nc2cc(C)nc(-n3nc(C)cc3C)n2)cc1,1.3,-12.7,-1.6,93.6*,-3.0,0.5,29.2,17.6
C[C@H]1C2CC(OC(=O)Nc3ccc4c(c3)OCO4)C(C2)[C@H]2CCCCN21 (stereo partly specified),·,·,-0.7,·,3.5,2.1,·,·
CCCCN(C)c1c(C)nc2ccc(C(=O)NCCOc3ccc(OC)cc3)cn12,·,·,·,48.7,·,·,94.2*,68.5
c1ccc2c(c1)Sc1cnccc1N2CC1CO1 (stereo unspecified),·,·,-0.7,-8.3,-17.6,-4.2,·,·
CC(=O)N1c2ccc(S(=O)(=O)N3CCC(C(=O)Nc4cccc(C)n4)CC3)cc2CC1C (stereo unspecified),-3.8,1.9,0.1,49.7,1.5,-2.1,17.9,5.5
Cn1nnnc1Sc1ncnc2scc(-c3ccc(Br)cc3)c12,·,·,-0.9,49.0,-1.6,-0.6,-25.1,-22.0
Cn1c(=O)c2[nH]c(COc3ccc(C(C)(C)C)cc3)nc2n(C)c1=O,2.0,-0.1,·,68.5,·,·,86.7*,72.0*
CCCCNC(=O)C[C@H]1C[C@@]2(C(=O)OC)C(=C[C@H](C(C)C)O[C@@H]2C2CC2)N(CCC2=CCCCC2)C1=O,·,·,1.1,·,5.7,1.1,·,·
Cc1cc(OCc2cc(C(=O)N3CCC(Oc4cccnc4)CC3)no2)cc(C)c1Cl,4.3,10.8,0.4,93.7*,12.8,-3.3,93.5*,74.5*
Cc1[nH]c2ccc(-c3n[nH]c(=S)n3-c3ccccc3)cc2c1C,-1.3,-14.7,-0.8,4.0,8.8,-0.6,·,·
O=C(Nc1ccc2c(c1)OCCO2)C(c1ccnc2ccccc12)N1CCN(C/C=C/c2ccccc2)CC1 (stereo unspecified),·,·,0.4,-1.4,0.9,0.7,·,·
COc1cc(CN(C2CCCCC2)S(=O)(=O)c2ccc(S(=O)(=O)N(C)C3CCCCC3)cc2)cc(OC)c1OC,-0.6,-4.1,0.1,-2.0,2.7,-1.1,·,·
O=[N+]([O-])c1nccn1CCCCCCN1CCOCC1,·,·,0.5,-0.5,-13.1,-4.8,·,·
Nc1ccc(Oc2ccccc2-c2ccccc2)cc1,-1.6,-0.3,0.5,47.8,1.3,0.8,31.5,37.0
COc1cccc(C(C)(O)c2nc(-c3ccc(N(C)C)cc3)cs2)c1 (stereo unspecified),·,·,0.3,72.9*,16.8,5.8,82.6*,59.8
O=C(c1cccc(Br)c1)N1CCCc2ccccc21,-3.8,7.8,0.2,-20.0,-5.0,-4.9,·,·
SMILES,NR2E3 ag-1,GASC-1 inh,KLK7 zymogen act,NR2E3 ag-2,ADAM10 inh,ADAM17 inh,NR2E3 ag confirm,GAL4-VP16 luc
Cc1cc2sc3ccc(C#CC4(O)CCCCC4)cc3c(=O)c2cc1C,4.9,-0.6,0.8,60.0,-12.9,-2.9,86.4*,35.7
N#Cc1c(-c2ccccc2)cc(-c2ccccc2)nc1SCCC(=O)O,0.9,10.7,-0.2,54.2,-7.3,-3.8,74.4*,8.0
O=C(CN1C(=O)c2ccccc2S1(=O)=O)c1ccc2c(c1)OCCCO2,-0.2,-7.3,0.8,97.4*,-8.5,-3.5,93.9*,89.0*
CC(=O)Nc1ccc(S(=O)(=O)NCCSCc2ccco2)cc1,0.6,3.9,0.6,-3.1,4.8,4.0,·,·
CCC(C)CN1C(=O)CN(S(C)(=O)=O)CC1(C)C(=O)Nc1c(C)cccc1C (stereo unspecified),·,·,0.1,·,-8.0,-2.9,·,·
N#Cc1c(-c2ccc(Cl)cc2)cc(-c2ccccc2)nc1SCC(=O)O,5.6,2.5,-0.2,18.2,-4.4,1.3,·,·
COc1ccccc1CNc1nc(NCc2ccccc2OC)c2sccc2n1,·,·,-0.4,75.1*,-3.2,1.2,75.0*,57.3
CCCCCCCCCCn1c2c(c(=N)c3c1CCC3)CCC2,0.9,-0.6,0.4,98.6*,7.5,1.9,100.0*,97.2*
Cc1nc(Oc2ccc(S(=O)(=O)N3CCOCC3)cc2Cl)c2c3c(sc2n1)CCCC3,2.5,-6.3,0.6,-49.8,-9.1,0.3,·,·
O=[N+]([O-])c1ccc(Oc2ccc(S(=O)(=O)Nc3ccccc3)cc2)cc1,0.1,17.9,·,57.9,·,·,98.8*,78.7*
COC(=O)[C@H]1C[C@@]2(C3C=CC=C3)c3ccccc3N[C@H]2N1,·,·,0.0,·,-1.7,-1.1,·,·
CCc1ccc(C(=O)CN2C(=O)NC(C)(CCc3ccccc3)C2=O)cc1 (stereo unspecified),3.1,-3.7,-0.4,0.1,8.1,0.4,·,·
